Data reported in PMC4857762 (Journal of pharmaceutical sciences, 2016).

How the values were obtained:
mouse jejunum = assay: In situ single-pass intestinal perfusion; conditions: mouse proximal jejunum, 0.1 mM, pH 6.0
pepsin = pepsin (Sus scrofa, UniProt P00791); assay: Hydrolysis in pH 1.2 SGF with pepsin; format: in vitro ADME; conditions: 37 °C, stable = no decrease in area by HPLC after 2 h
[1] = system: Wild-type mice intestinal tissue homogenates; conditions: mouse, tissue homogenate, pH 6
[2] = system: BPHL knock-out mice intestinal tissue homogenates; conditions: mouse, tissue homogenate, pH 6
Caco-2 cell homogenates = assay: Hydrolysis in Caco-2 cell homogenates; format: in vitro ADME, Human; conditions: Caco-2 Cell homogenates (pH 6.0), 500 μg/mL protein, 37 °C
hPEPT1 = target: T1, hPEPT1 (Homo sapiens, UniProt P46059); assay: Uptake in Xenopus laevis oocytes expressing hPEPT1; format: cell-based; conditions: 50 μM, pH 6.0, 30 min, room temperature
T1 sequence (P46059 1-708): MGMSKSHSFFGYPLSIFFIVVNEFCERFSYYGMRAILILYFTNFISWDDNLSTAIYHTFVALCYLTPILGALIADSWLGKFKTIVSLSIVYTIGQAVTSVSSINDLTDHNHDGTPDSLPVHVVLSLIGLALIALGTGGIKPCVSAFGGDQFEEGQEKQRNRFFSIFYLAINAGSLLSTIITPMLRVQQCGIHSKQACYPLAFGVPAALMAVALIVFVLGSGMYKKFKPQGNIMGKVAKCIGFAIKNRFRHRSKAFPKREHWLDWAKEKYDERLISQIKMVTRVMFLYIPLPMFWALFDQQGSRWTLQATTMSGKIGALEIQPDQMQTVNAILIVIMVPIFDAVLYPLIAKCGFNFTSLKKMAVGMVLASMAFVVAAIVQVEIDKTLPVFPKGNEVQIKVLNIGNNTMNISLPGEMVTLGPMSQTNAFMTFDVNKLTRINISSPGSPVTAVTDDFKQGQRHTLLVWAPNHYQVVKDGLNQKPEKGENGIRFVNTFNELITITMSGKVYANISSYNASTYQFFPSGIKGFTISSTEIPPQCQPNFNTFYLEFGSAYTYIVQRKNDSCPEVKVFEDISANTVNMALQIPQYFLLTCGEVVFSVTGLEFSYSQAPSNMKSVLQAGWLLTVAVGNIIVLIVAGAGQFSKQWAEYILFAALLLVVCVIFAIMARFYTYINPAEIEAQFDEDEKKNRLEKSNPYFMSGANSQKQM
Outline: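 Oocytes injected with hPEPT1 cRNA, with water-injected oocytes as controls. Uptake at room temperature, pH 6.0, in modified Barth's solution (96 mM NaCl, 10 mM HEPES), 50 μM for 30 min; time course up to 3 h; 50–5000 μM for 3 h. Gly-Sar (1, 20 mM) competition expressed as % of uptake without Gly-Sar. Mean ± SEM, 8–13 experiments.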

HepG2 cell homogenates = assay: Hydrolysis in HepG2 cell homogenates; format: in vitro ADME, human; conditions: HepG2 Cell homogenates (pH 6.0), 500 μg/mL protein, 37 °C
[3] = Chemical stability in buffers at 37 °C
pancreatin = assay: Hydrolysis in buffers / SIF with pancreatin; format: in vitro ADME
Caco-2 cell monolayers = assay: Transepithelial transport across Caco-2 cell monolayers; conditions: AP-BL
Caco-2 cells = assay: Intracellular accumulation into Caco-2 cells after transport study; format: in vitro ADME, Human; conditions: Caco-2 cell lysate after 2 h transport study with the prodrug
[4] = In situ single-pass intestinal perfusion; conditions: male, BALB/c, mouse, other: in situ single-pass intestinal (jejunal) perfusion, pH 6
in vitro [5] = conditions: male, mouse, tissue homogenate, pH 6
in vitro [6] = conditions: male, BPHL knock-out, mouse, tissue homogenate, pH 6
[7] = given as the ethyl ester prodrug oseltamivir; cited from earlier work

Chain of pepsin (P00791 60-385): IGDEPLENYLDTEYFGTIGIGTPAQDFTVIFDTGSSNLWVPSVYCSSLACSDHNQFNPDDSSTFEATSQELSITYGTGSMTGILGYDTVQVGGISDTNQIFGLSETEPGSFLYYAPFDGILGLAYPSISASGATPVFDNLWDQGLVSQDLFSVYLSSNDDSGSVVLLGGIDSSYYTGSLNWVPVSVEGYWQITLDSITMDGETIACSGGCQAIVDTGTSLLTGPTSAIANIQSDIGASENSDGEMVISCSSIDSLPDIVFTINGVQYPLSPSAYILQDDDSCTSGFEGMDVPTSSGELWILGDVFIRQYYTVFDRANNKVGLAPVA

CCC(CC)O[C@@H]1C=C(C(=O)O)C[C@H](NC(=N)N)[C@H]1NC(C)=O [GOC]
Effective permeability (Peff) (mouse jejunum): approximately zero | Half-life (t1/2) (pepsin): stable ^b | Half-life (t1/2) [1]: stable ^b | Half-life (t1/2) [2]: stable ^b | Half-life (t1/2) (Caco-2 cell homogenates): stable ^b | Uptake in hPEPT1 cRNA-injected oocytes versus water-injected control oocytes (hPEPT1): no increase in uptake | Half-life (t1/2) (HepG2 cell homogenates): stable ^b | Half-life (t1/2) ([3]; pH 1.2 SGF without pepsin, 0.2 mM, stable = no decrease in area by HPLC after 2 h): stable ^b | Half-life (t1/2) ([3]; pH 4.5 Acetate buffer): stable ^b | Half-life (t1/2) ([3]; pH 5.5 Acetate buffer): stable ^b | Half-life (t1/2) ([3]; pH 6.0 MES buffer): stable ^b | Half-life (t1/2) ([3]; pH 7.4 Phosphate buffer): stable ^b | Half-life (t1/2) (pancreatin; pH 4.5 Acetate buffer with pancreatin): stable ^b | Half-life (t1/2) (pancreatin; pH 5.5 Acetate buffer with pancreatin): stable ^b | Half-life (t1/2) (pancreatin; pH 6.0 MES buffer with pancreatin): stable ^b | Half-life (t1/2) (pancreatin; pH 6.8 SIF with pancreatin): stable ^b | Apparent permeability (Papp) (Caco-2 cell monolayers; apical pH 6.0 / basolateral pH 7.4, 37 °C): 7.98±4.61 x 10^−7 cm/s | Amount in cells (share of accumulated species after GOC-ISP-Val transport study) (Caco-2 cells): 49.2%

COCCc1ccc(OCC(O)CNC(C)C)cc1 (centres unmarked) [metoprolol]
Papp at 1.5 h, 0.1 mM [4]: 53.8 ± 16.8 ×10⁻⁶ cm/s | Papp relative to that of the prodrug GOC-ISP-Val (Caco-2 cell monolayers; 0.2 mM): 1.7 times higher

CC(C)[C@H](N)C(=O)OCCOCn1cnc2c(=O)[nH]c(N)nc21 [valacyclovir]
half-life (in vitro [5]): 1.58 h | half-life (in vitro [6]): 3.12 h

CCC(CC)O[C@@H]1C=C(C(=O)O)C[C@H](N)[C@H]1NC(C)=O [oseltamivir carboxylate]
Oral bioavailability [7]: about 80%
